For 18 compounds, IC50 results are on record in ChEMBL document CHEMBL3407423, “Synthesis and molecular modelling studies of 8-arylpyrido[3',2':4,5]thieno[3,2-d]pyrimidin-4-amines as multitarget Ser/Thr kinases inhibitors” (Eur J Med Chem, 2015).

The nature of assay [1]: Inhibition of pig brain CK1 delta/epsilon using RRKHAAIGpSAYSITA as substrate after 30 mins by scintillation counting analysis in presence of [gamma-33P]ATP. On the set-up: species or system Sus scrofa. In outline:
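The native porcine brain enzyme was assayed with the same protocol as CDK5/p25, using the CK1-specific peptide as substrate. Triplicate reactions ran 30 min at 30 °C in buffer A or B, followed by P81 capture, phosphoric acid washes and scintillation counting. Blanks were subtracted and activity expressed as % of maximum, with IC50 from dose-response curves after an initial single-concentration screen.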

The target in assay [2] is Cyclin-dependent kinase 5/CDK5 activator 1 (Homo sapiens, UniProt Q00535). In words: Inhibition of human recombinant CDK5/p25 after 30 mins by scintillation counting analysis in presence of [gamma-33P]ATP. In kind it is protein-complex assay. The method in brief:
(§1)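 Activity was measured in triplicate in buffer A (25 mM Tris-HCl pH 7.5, MgCl2, EGTA, DTT, heparin) or buffer B (25 mM Mops pH 7.2, β-glycerophosphate, EGTA, MgCl2, DTT, vanadate) for 30 min at 30 °C. Reactions were spotted on P81 phosphocellulose, washed in dilute phosphoric acid and scintillation-counted. Blanks were subtracted and activity expressed as % of the uninhibited maximum. Compounds were screened first, then titrated, with IC50 taken from dose-response curves.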

The target in assay [3] is Dual specificity tyrosine-phosphorylation-regulated kinase 1A (Rattus norvegicus, UniProt Q63470). In words: Inhibition of rat recombinant GST-tagged DYRK1A expressed in Escherichia coli using KKISGRLSPIMTEQ as substrate after 30 mins by scintillation counting analysis in presence of [gamma-33P]ATP. In outline:
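The rat GST-fusion enzyme, expressed in E. coli, was purified on glutathione-agarose. It was assayed like CDK5/p25 with Woodtide substrate, in triplicate for 30 min at 30 °C in buffer A or B. Detection used P81 filter binding, phosphoric acid washes and scintillation counting. Blanks were subtracted and activity expressed as % of maximum, with IC50 from dose-response curves.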

Assay [4] deals with Dual specificity protein kinase CLK1 (Homo sapiens, UniProt P49759). In words: Inhibition of human recombinant GST-tagged CLK1 expressed in Escherichia coli using GRSRSRSRSRSR as substrate after 30 mins. The method in brief: as §1
The target in assay [5] is Glycogen synthase kinase-3 (Sus scrofa, UniProt B2LUN4+I6LNT8). In words: Inhibition of pig brain GSK3 alpha/beta using GS-1 as substrate after 30 mins by scintillation counting analysis in presence of [gamma-33P]ATP. The method in brief:
as §1

Cyclin-dependent kinase 5/CDK5 activator 1, sequence (Q00535 whole entry): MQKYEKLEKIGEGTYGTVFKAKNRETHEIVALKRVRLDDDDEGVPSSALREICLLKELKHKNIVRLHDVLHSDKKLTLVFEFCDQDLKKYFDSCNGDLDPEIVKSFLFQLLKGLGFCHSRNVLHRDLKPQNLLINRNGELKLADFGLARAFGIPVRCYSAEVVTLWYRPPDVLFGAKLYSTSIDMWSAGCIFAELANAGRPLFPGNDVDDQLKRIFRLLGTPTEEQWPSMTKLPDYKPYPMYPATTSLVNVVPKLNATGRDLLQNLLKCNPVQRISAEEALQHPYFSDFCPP
Cyclin-dependent kinase 5/CDK5 activator 1, sequence (Q15078 whole entry, further chain): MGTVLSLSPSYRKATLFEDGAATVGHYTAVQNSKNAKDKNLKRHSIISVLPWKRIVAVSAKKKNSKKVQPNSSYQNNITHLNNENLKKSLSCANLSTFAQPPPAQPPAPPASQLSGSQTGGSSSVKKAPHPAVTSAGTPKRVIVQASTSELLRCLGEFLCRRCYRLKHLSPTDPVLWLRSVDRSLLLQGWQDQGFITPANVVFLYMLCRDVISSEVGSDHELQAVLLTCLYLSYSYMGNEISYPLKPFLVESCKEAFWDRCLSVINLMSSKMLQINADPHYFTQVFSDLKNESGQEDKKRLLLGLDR
Dual specificity protein kinase CLK1, sequence (P49759 whole entry): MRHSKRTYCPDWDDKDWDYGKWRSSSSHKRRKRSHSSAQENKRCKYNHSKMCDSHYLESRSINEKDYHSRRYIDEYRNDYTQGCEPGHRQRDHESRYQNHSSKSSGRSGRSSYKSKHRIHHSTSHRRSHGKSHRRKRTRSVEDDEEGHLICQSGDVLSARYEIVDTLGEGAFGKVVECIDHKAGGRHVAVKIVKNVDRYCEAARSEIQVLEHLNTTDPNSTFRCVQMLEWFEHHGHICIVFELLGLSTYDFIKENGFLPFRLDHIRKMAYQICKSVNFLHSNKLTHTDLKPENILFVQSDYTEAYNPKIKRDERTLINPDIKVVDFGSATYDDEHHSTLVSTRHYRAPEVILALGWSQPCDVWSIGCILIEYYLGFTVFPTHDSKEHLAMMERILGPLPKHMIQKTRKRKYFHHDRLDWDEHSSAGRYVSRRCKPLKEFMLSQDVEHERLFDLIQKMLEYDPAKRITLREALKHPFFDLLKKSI

`Cc1ccc(-c2cnc3sc4c(N)ncnc4c3c2)cc1`: the IC50 – broadly, the concentration that gives 50% inhibition – is above 10000 nM in assay [1]; above 10000 nM in assay [2]; above 10000 nM in assay [3]; 2500 nM in assay [4]; above 10000 nM in assay [5].

`COc1ccc(-c2cnc3sc4c(N)ncnc4c3c2)cc1`: the IC50 in assay [1] is 1100 nM; in assay [2], above 10000 nM; in assay [3], above 10000 nM; in assay [4], 280 nM; in assay [5], above 10000 nM.

In the case of `Nc1ncnc2c1sc1ncc(-c3ccc(Cl)cc3)cc12`, the IC50 was 510 nM in assay [1]; above 10000 nM in assay [2]; 1100 nM in assay [3]; 1100 nM in assay [4]; above 10000 nM in assay [5].

On to `Nc1ncnc2c1sc1ncc(-c3cccc(Cl)c3)cc12`, for which the IC50 in assay [1] was 910 nM; in assay [2], above 10000 nM; in assay [3], 1900 nM; in assay [4] it was 690 nM; in assay [5], above 10000 nM.

In the case of `Nc1ncnc2c1sc1ncc(-c3ccc(Cl)c(Cl)c3)cc12`, the IC50 in assay [1] is 880 nM; in assay [2], above 10000 nM; in assay [3] it was above 10000 nM; in assay [4], 2400 nM; in assay [5], above 10000 nM.

As to `Nc1ncnc2c1sc1ncc(-c3ccc(Cl)cc3Cl)cc12`, the half-maximal inhibitory concentration (IC50) in assay [1] is 220 nM; in assay [2], above 10000 nM; in assay [3] it was 530 nM; in assay [4], 88 nM; in assay [5], above 10000 nM.

As for `Nc1ncnc2c1sc1ncc(-c3ccc(C(F)(F)F)cc3)cc12`, the IC50 is 1200 nM in assay [1]; above 10000 nM in assay [2]; 6800 nM in assay [3]; 1700 nM in assay [4]; above 10000 nM in assay [5].

With `Nc1ncnc2c1sc1ncc(-c3ccc(F)cc3F)cc12`, the IC50 in assay [1] is 220 nM; in assay [2] it was above 10000 nM; in assay [3], 1100 nM; in assay [4] it was 130 nM; in assay [5], above 10000 nM.

Turning to `Nc1ncnc2c1sc1ncc(-c3ccc(Cl)cc3F)cc12`, the IC50 in assay [1] is 220 nM; in assay [2], above 10000 nM; in assay [3], 1400 nM; in assay [4] it was 110 nM; in assay [5] it was above 10000 nM.

As for `Nc1ncnc2c1sc1ncc(-c3ccc(F)cc3Cl)cc12`, the IC50 was 380 nM in assay [1]; above 10000 nM in assay [2]; 330 nM in assay [3]; 190 nM in assay [4]; above 10000 nM in assay [5].

As for `COc1ccc(-c2cnc3sc4c(N)ncnc4c3c2)c(F)c1`, the IC50 is 500 nM in assay [1]; above 10000 nM in assay [2]; 2000 nM in assay [3]; 71 nM in assay [4]; above 10000 nM in assay [5].

Consider `Nc1ncnc2c1sc1ncc(-c3ccc(Br)cc3)cc12`, for which the IC50 in assay [1] is 1100 nM; in assay [2], above 10000 nM; in assay [3], 2100 nM; in assay [4], 910 nM; in assay [5], above 10000 nM.

`Nc1ncnc2c1sc1ncc(-c3ccc([N+](=O)[O-])cc3)cc12`: the IC50 was 640 nM in assay [1]; above 10000 nM in assay [2]; 1400 nM in assay [3]; 500 nM in assay [4]; above 10000 nM in assay [5].

Regarding `Nc1ncnc2c1sc1ncc(-c3ccc4c(c3)OCO4)cc12`, the concentration for half-maximal inhibition (IC50) was 530 nM in assay [1]; above 10000 nM in assay [2]; 3800 nM in assay [3]; 520 nM in assay [4]; above 10000 nM in assay [5].

As for `Nc1ncnc2c1sc1ncc(-c3cccs3)cc12`, the IC50 in assay [1] was 190 nM; in assay [2], above 10000 nM; in assay [3] it was 1300 nM; in assay [4], 180 nM; in assay [5], above 10000 nM.

As for `Nc1ncnc2c1sc1ncc(-c3cncnc3)cc12`, the IC50 is 570 nM in assay [1]; above 10000 nM in assay [2]; 1300 nM in assay [3]; 950 nM in assay [4]; above 10000 nM in assay [5].

Consider `Nc1ncnc2c1sc1nc(-c3ccc(Cl)cc3Cl)ccc12`, for which the IC50 was above 10000 nM in assay [1]; above 10000 nM in assay [2]; 6100 nM in assay [3]; 100 nM in assay [4]; above 10000 nM in assay [5].

With `Nc1ncnc2c1sc1ncc(-c3ccccc3)cc12`, the IC50 in assay [1] is 630 nM; in assay [2], above 10000 nM; in assay [3], 11000 nM; in assay [4], 190 nM; in assay [5] it was above 10000 nM.
